What was measured:
Glutamate NMDA receptor [1] = test: Stimulation of [3H]-MK-801 binding to EAA receptor sites in rat cortical membranes
[2] = biological target: T1, Glutamate receptor ionotropic, AMPA (Rattus norvegicus, UniProt P19490+P19491+P19492+P19493); test: Tested in vitro for the concentration required to inhibit [3H]AMPA radioligand at EAA receptor sites in rat cortical membranes; format: cell membranes
Method in brief: (§1)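 Radioligand displacement ([3H]AMPA or [3H]CPP) in rat cortical membranes prepared by the Ransom and Stec method.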

Rattus norvegicus [3] = species: Rattus norvegicus; test: Effective concentration in vitro as electropharmacological activity in the rat cortical wedge preparation; format: functional
Method in brief: (§2)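 Rat brain wedges (500 μm) containing cerebral cortex and corpus callosum, separated by a grease gap. The cortex side is perfused with Mg2+-free oxygenated Krebs buffer containing the compounds, and the callosum side with Mg2+- and Ca2+-free Krebs. DC potentials are recorded via Ag/AgCl electrodes. Agonists for antagonism: NMDA 10 μM, AMPA 5 μM, kainic acid 10 μM. Dose–response curves come from single experiments, each repeated at least twice.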

Glutamate NMDA receptor [4] = test: Tested in vitro for the concentration required to inhibit [3H]CPP radioligand at EAA receptor sites in rat cortical membranes; format: cell membranes
Method in brief: as §1

[5] = biological target: T1, Glutamate receptor ionotropic, AMPA; test: Tested in vitro for the concentration required to inhibit [3H]AMPA radioligand at AMPA receptor sites in rat cortical membranes; format: cell membranes
[6] = biological target: Glutamate NMDA receptor (Rattus norvegicus) (UniProt P35439+Q00959+Q00960+Q00961+Q62645+Q8VHN2+Q9R1M7); test: Inhibition of [3H]CPP radioligand at EAA receptor sites in rat cortical membranes at 100 uM concentration; format: cell membranes; settings: Membrane
Method in brief: as §1

Rattus norvegicus [7] = species: Rattus norvegicus; test: Effective concentration in vitro as electropharmacological activity in the rat cortical wedge preparation; antagonist; format: functional
Method in brief: as §2

[8] = biological target: Glutamate receptor ionotropic, AMPA (Rattus norvegicus) (UniProt P19491+P19492+P19493+P19490); test: Inhibition of [3H]AMPA radioligand at EAA receptor sites in rat cortical membranes at 100 uM concentration; format: cell membranes; settings: Membrane
Method in brief: as §1

[9] = biological target: Glutamate receptor ionotropic, NMDA 2C (Rattus norvegicus) (UniProt Q00961); test: pKa was determined; format: functional
Sequence of Glutamate receptor ionotropic, NMDA 2C (Rattus norvegicus) (Q00961 20-1237 limits assumed): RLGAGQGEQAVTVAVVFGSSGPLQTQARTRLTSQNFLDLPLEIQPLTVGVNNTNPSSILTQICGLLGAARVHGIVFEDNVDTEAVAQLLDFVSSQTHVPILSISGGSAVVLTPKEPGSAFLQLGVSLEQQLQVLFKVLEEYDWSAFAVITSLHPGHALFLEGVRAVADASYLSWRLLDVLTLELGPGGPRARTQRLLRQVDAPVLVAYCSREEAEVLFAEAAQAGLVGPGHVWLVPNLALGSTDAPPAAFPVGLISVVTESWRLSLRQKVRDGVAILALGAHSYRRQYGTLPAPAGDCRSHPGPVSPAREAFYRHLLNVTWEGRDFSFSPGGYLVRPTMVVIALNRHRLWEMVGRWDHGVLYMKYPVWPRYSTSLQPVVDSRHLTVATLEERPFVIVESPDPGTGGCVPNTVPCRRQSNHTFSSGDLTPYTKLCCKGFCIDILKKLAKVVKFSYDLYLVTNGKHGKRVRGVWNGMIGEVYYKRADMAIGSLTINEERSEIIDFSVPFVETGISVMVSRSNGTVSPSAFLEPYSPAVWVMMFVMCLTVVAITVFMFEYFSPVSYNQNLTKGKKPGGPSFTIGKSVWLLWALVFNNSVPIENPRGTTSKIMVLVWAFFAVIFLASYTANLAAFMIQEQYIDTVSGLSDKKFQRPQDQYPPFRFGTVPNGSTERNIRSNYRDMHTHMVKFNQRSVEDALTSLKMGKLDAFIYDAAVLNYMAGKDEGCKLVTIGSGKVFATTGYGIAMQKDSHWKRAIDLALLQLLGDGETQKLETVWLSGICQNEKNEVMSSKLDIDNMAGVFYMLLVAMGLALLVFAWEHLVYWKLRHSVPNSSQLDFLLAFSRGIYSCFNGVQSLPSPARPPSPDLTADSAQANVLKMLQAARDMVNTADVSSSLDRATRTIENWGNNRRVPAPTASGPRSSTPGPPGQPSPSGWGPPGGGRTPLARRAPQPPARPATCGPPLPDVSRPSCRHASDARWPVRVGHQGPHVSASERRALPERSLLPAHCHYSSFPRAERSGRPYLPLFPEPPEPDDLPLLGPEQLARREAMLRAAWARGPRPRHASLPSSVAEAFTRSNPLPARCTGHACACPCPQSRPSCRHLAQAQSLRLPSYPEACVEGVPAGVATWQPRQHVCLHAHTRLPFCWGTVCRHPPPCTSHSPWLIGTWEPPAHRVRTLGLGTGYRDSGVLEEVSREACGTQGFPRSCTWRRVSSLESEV

Structure (SMILES)	EC50 (Glutamate NMDA receptor [1]) [µM]	IC50 [2] [µM]	EC50 (Rattus norvegicus [3]) [µM]	IC50 (Glutamate NMDA receptor [4]) [µM]	IC50 [5] [µM]	inhibition [6] [%]	EC50 (Rattus norvegicus [7])	inhibition [8] [%]	pKa [9]
NC(C(=O)O)c1c(O)noc1CO (configuration not stated)	5	> 100	8						
CC(C)(C)c1onc(O)c1CC(N)C(=O)O (configuration not stated)	> 100		48	> 100					
COC(C(=O)O)c1c(O)noc1C (configuration not stated)	> 100	> 100	> 5000	> 100					
NC(Cc1c(O)noc1CBr)C(=O)O (configuration not stated)	> 100		13		0.03				
NC(Cc1c(O)noc1CO)C(=O)O (configuration not stated)	> 100	0.4	110	> 100					
CNC(C(=O)O)c1c(C)o[nH]c1=O (configuration not stated)	50	> 100	70	18.3					
CSC(C(=O)O)c1c(O)noc1C (configuration not stated)	> 100	> 100	> 5000	> 100					
Cc1o[nH]c(=O)c1C(N)C(=O)O (configuration not stated)	0.45	> 100	4.3						
CC(C)(C)c1onc(O)c1C(N)C(=O)O (configuration not stated)	> 100	> 100		> 100		25	Antagonist	8	
O=C(O)c1cccnc1C(=O)O [QUINOLINIC ACID]		> 100	1500	> 100					< 2
NC1(C(=O)O)CCCCc2onc(O)c21 (configuration not stated)	> 100	> 100	2500	> 100					

From ChEMBL document CHEMBL1127856, “Synthesis and structure-activity studies on acidic amino acids and related diacids as NMDA receptor ligands” (J Med Chem, 1994)
